A word on the ED50: it is the midpoint of the dose-response relation. Read a low ED50 as an effect at a small dose.

The subject of series [1] is Mus musculus. The experiment in a line: Analgetic potency in iv dosed Swiss-Webster mouse relative to meperidine. The format is functional.
Series [2] concerns Liver. The series is described as follows: Drug metabolism in iv dosed Swiss-Webster mouse liver assessed as norme-peridine concentration measured per gram of tissue over 5 to 45 mins. Type of series: ADME, organism-based. The settings on record: in vivo. Put shortly: (§1)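 Mice received a single iv bolus of the ³H-labelled N-alkylnormeperidine into the lateral tail vein (0.033 ml/10 g), with 6 animals per time point. Livers were taken at 5, 10, 20, 30 and 45 min, homogenised in 0.01 N HCl, and spiked with unlabelled parent, normeperidine and a [¹⁴C] internal standard. Samples were basified to pH 12, extracted into C₆H₆ and separated by TLC. Parent and normeperidine were quantified by ³H/¹⁴C ratio, corrected for 5.8% (v/w) residual blood, and integrated over 5–45 min.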

For series [3], the system named is Liver. The series is described as follows: Drug metabolism in iv dosed Swiss-Webster mouse liver measured per gram of tissue over 5 to 45 mins. The format is ADME, organism-based. The settings on record: in vivo. In outline:
as §1

Series [4] has as its system Mus musculus. The series is described as follows: Analgetic potency in iv dosed Swiss-Webster mouse. Type of series: functional.
The next series deals with Brain. The series is described as follows: Drug uptake in iv dosed Swiss-Webster mouse brain measured per gram of tissue. The settings on record: in vivo. Type of series: ADME, organism-based. Put shortly:
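Mice received a single iv bolus of the ³H-labelled compound into the tail vein (0.033 ml/10 g). Whole brains were removed at 5, 10, 20, 30 and 45 min (n = 6 per point) and homogenised in 0.01 N HCl with unlabelled carriers and a [¹⁴C]-N-butylnormeperidine internal standard. Samples were basified to pH 12, extracted into benzene and run on TLC. Levels came from ³H/¹⁴C ratios against a standard curve, expressed per gram, with area under the concentration-time curve.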

For the compound `CCCCCCN1CCC(C(=O)OCC)(c2ccccc2)CC1.Cl`, in the series with Mus musculus [1], the Ratio is reported as 8.8. For the same compound, the Drug metabolism in the series with Liver [2] turned out to be 17.9 nmol·min; with Liver [3] it was 153.3 nmol·min. The same compound showed a 50% effective dose (ED50) with Mus musculus [4] of 3.7 µmol/kg. The compound further came in with a Drug uptake in the series on Brain of 126 nmol·min/g.
For the compound `CCCCN1CCC(C(=O)OCC)(c2ccccc2)CC1.Cl`, the Ratio in the series with Mus musculus [1] was 1.7. Moreover, the Drug metabolism in the series on Liver [2] came to 121.7 nmol·min; in the series with Liver [3], 83.8 nmol·min. In the series on Mus musculus [4], this compound came in with an ED50 of 19.1 µmol/kg. This compound also gave a Drug uptake in the series on Brain of 274 nmol·min/g.
Take `CCOC(=O)C1(c2ccccc2)CCN(C)CC1.Cl` [MEPERIDINE HYDROCHLORIDE]: the Drug metabolism in the series with Liver [2] amounted to 1733.1 nmol·min; with Liver [3] it was 926.7 nmol·min. This compound displayed an ED50 in the series on Mus musculus [4] of 32.8 µmol/kg.
Consider `CCCN1CCC(C(=O)OCC)(c2ccccc2)CC1.Cl`, for which, in the series on Mus musculus [1], the Ratio turned out to be 0.7. Also, the Drug metabolism in the series with Liver [2] was 917.7 nmol·min; in the series with Liver [3] it was 263.3 nmol·min. This compound returned an ED50 in the series with Mus musculus [4] of 45.9 µmol/kg. In the series on Brain, this compound gave a Drug uptake of 828 nmol·min/g.
